M1 PAM parental: nonselective calcium activators in parental CHO-K1 cells, primary screen, counter-screen for M1 PAM project, cell-based, Fluo-8 calcium fluorescence, full deck, 1536-well; activation, % at 3 µM; ATP EC20; 0% at ATP EC20, 100% at ATP max; 0.02% of 360,000 active;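 active = activation above the run cutoff, the mean activation of all test compounds plus 3 SD, cut at about 40% in these data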;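 also: peak over basal fluorescence ratio in a 140 s read after ATP addition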
CHO-K1 Ca antag: M1 antagonist counterscreen hit in parental CHO-K1 cells; ATP-induced calcium, Fluo-8 fluorescence; inhibition, % at 3 µM; 0.6% of 360,000 active;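 active = inhibition above a per-plate cutoff, the plate's mean sample inhibition plus 3 SD, cut at about 24% in these data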;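 also: 0% = DMSO plus EC80 ATP and 100% = DMSO alone without ATP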
CHO parental Ca: ATP-evoked calcium signal inhibitors, parental CHO, primary screen, counter-screen for OX1R antagonist project, cell-based, fluorescence, Fluo-8 calcium dye | parental CHO-K1, ATP-induced calcium, Fluo-8 fluorescence | 0.63% of 330,000 active | inhibition, % at 5.6 µM;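 active = inhibition above that plate's mean sample inhibition plus 3 SD, cut at about 26% in these data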;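 also: 0% = ATP-challenged DMSO wells and 100% = DMSO wells without ATP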
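Assay system: parental CHO cells; Read-out basis: percent inhibition of ATP-evoked calcium rise, normalized to controls; Benchmarks: ATP and no-ATP DMSO wells; Compound dosing: single nominal dose of 5.6 µM per compound; Signal: Fluo-8 calcium dye fluorescence; Also added: ATP as calcium-mobilizing challenge; Repeats: singlicate.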
CHO-K1 Ca ag: counter-screen for M1 agonists: effect in parental CHO-K1 cells; Fluo-8 calcium fluorescence; scaled to maximal ATP response, vehicle zero; 0.48% of 360,000 active; AID 602248, 2012; activation, % at 3 µM; in the data active = activation above about 15%;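 also: untransfected CHO-K1 host cells lacking M1 receptor as counterscreen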
OX1R antag-1: OX1R (HCRTR1) antagonists, primary screen, fluorescence, CHO/OX1R cells, Fluo-8 calcium, orexin A; Orexin/Hypocretin receptor type 1 (Homo sapiens), O43613; Fluo-8 calcium fluorescence; inhibition, % at 5 µM; 0.43% of 330,000 active;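 active = inhibition above its plate's threshold, mean inhibition of all tested compounds on the plate plus 3 SD, cut at about 37% in these data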;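 also: 0% = orexin A challenge wells and 100% = SB-334867-A antagonist wells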
Target sequence (O43613 whole entry, looked up): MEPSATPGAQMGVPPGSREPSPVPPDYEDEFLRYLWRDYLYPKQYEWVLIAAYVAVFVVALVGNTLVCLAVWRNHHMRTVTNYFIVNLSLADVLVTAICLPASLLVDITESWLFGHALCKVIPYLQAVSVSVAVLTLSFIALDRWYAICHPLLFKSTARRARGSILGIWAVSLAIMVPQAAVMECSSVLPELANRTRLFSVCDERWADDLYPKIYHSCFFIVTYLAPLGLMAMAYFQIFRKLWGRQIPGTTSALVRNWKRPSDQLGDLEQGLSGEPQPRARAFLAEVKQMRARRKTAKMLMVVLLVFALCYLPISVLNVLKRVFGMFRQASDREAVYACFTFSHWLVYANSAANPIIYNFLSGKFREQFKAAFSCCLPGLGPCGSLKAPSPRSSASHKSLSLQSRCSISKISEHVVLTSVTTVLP
OX1R antag-2: antagonists of human orexin 1 receptor (OX1R); AID 485270, 2010; Orexin/Hypocretin receptor type 1 (Homo sapiens), O43613; OX1R-expressing cells, FRET antagonist read-out; inhibition, % at 6.6 µM; 1.8% of 330,000 active; in the data active = inhibition mostly above about 38%, no sharp cut-off; inactive = mostly below about 40%;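 also: 0% = agonist challenge alone and 100% = reference antagonist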
The depositor's hits bear a star; . = no result given. A selection: hits, their analogues and other compounds. The true share with any hit is near 2.9%.

SMILES | M1 PAM parental | CHO-K1 Ca antag | CHO parental Ca | CHO-K1 Ca ag | OX1R antag-1 | OX1R antag-2
CCC(=O)NCCc1nc2cc(NC(=O)c3ccc(F)cc3)ccc2n1C | 17.0 | -12.6 | 1.0 | 1.0 | -7.8 | 12.5
CCOC(=O)[C@]12CCC=C1N(Cc1ccccc1)C(=O)[C@H](CC(=O)NCCCCc1ccccc1)C2 | -1.5 | -13.2 | . | -0.2 | . | .
Cc1ccc(Sc2c(C(=O)Nc3ccc(F)cc3F)c(C(F)(F)F)nn2C)cc1 | 23.4 | -11.1 | -22.8 | 1.7 | -30.2 | 5.8
NC1=NC(=O)/C(=C\c2cc([N+](=O)[O-])ccc2Cl)S1 | 24.9 | -11.0 | 3.5 | -0.2 | -14.1 | 49.3*
O=C(Nc1cccc(Cl)c1)Nc1nccs1 | 4.0 | 14.9 | -4.5 | 6.4 | -3.8 | 18.5
c1ccc(-c2cnn3c(-c4ccccc4)c(-c4ccccc4)nc3n2)cc1 | 10.5 | 28.4* | . | 31.3* | . | .
COc1cccc(CNC(=O)CCS(=O)(=O)c2cccc3nonc23)c1 | 11.6 | 6.8 | -16.4 | -0.2 | -13.8 | 59.1*
COc1ccccc1NCC(=O)N/N=C/c1c(O)ccc2ccccc12 | 6.5 | -7.8 | 2.7 | 6.2 | -12.3 | 10.4
CC1CCN(C(C(=O)Nc2ccc(C(C)C)cc2)c2ccc3c(c2)OCO3)CC1 (stereo not drawn) | 13.9 | -6.7 | 31.1* | 0.8 | -27.3 | 13.4
FC(F)(F)c1ccc(NC(=S)NCc2ccccc2)cc1 | -10.0 | 16.6 | 29.8* | 11.4 | 28.1 | 17.8
O=c1[nH]cnc2ccccc12 | -20.9 | 17.1 | -1.9 | -0.5 | -1.1 | 9.2
O=C(Nc1ccc2c(c1)OCO2)c1cnn2c1NC(c1ccco1)CC2C(F)(F)F (stereo not drawn) | 18.3 | -8.0 | 46.8* | 0.8 | -18.0 | 14.8
COc1ccccc1C1OCC(C)([N+](=O)[O-])CO1 (stereo not drawn) | 17.1 | -9.9 | . | 1.1 | . | .
O=C(Nc1nc2ccccc2s1)C1CCCN1S(=O)(=O)c1ccc(Cl)cc1 (stereo not drawn) | 16.0 | 0.5 | -25.1 | 0.2 | 0.4 | 54.5*
C=C1C(=O)[C@]23C[C@H]1CCC2[C@@]1(C)C(C[C@@H]3O)[C@](C)(C(=O)OC)CC[C@@H]1OC(C)=O (stereo partly drawn) | -0.4 | 29.3* | . | 6.2 | . | .
CCOC(=O)N1CCN(C(=O)c2c[nH]c3ccc(S(=O)(=O)N(C)c4ccc(OCC)cc4)cc3c2=O)CC1 | 17.5 | -20.6 | -0.9 | 0.4 | 8.0 | 9.9
Cc1ccc(S(=O)(=O)N2CCCC2C(=O)Nc2nc3ccccc3s2)cc1 (stereo not drawn) | 20.1 | -25.0 | -23.0 | 3.0 | 0.8 | 73.7*
COc1cccc(OC)c1C(=O)NCCOc1cc(C)cc(C)c1 | 4.0 | 10.4 | -4.3 | 15.5* | -18.5 | 18.6
O=c1[nH]c2cc3c(cc2cc1CN(Cc1ccccc1)Cc1nnnn1Cc1ccco1)OCCO3 | -7.4 | 16.6 | . | 0.1 | . | .
O=C(COC(=O)c1ccc2c(c1[N+](=O)[O-])C(=O)c1ccccc1C2=O)NC1CC1 | -6.4 | -3.1 | 21.4 | 1.3 | 9.2 | 74.3*
CCN(CC)S(=O)(=O)c1cccc(C(=O)OCC(=O)c2ccc3c(c2)OCCO3)c1 | -0.3 | -0.7 | 19.5 | 4.2 | -0.2 | 8.6
Cc1ccc(Cl)cc1N1CCN(C(=O)CSc2nnc3n2C(C)(C)Cc2ccccc2-3)CC1 | -5.4 | 15.2 | 76.6* | 7.8 | 76.9* | 104.3*
COc1ccc2c(C)cc(SCC(=O)NC3CCCC3)nc2c1 | -0.9 | 8.2 | -8.2 | -0.6 | -8.8 | 3.9
CC(C)=CCC/C(C)=C/CNC(=O)C[C@H]1C[C@H](C(=O)N2CCOCC2)[C@@]2(C)c3[nH]c4cc(CCC(=O)N(C)C)ccc4c3CCN2C1=O | 2.2 | -1.5 | 2.5 | 0.2 | 28.1 | 13.1
O=[N+]([O-])c1ccc(N2CCCC2)c([N+](=O)[O-])c1 | 14.3 | -7.6 | . | 0.8 | . | .
SMILES | M1 PAM parental | CHO-K1 Ca antag | CHO parental Ca | CHO-K1 Ca ag | OX1R antag-1 | OX1R antag-2
N#CC1=C2SCN(Cc3ccccc3)CN2C(=O)CC1c1cccs1 (stereo not drawn) | 0.7 | 27.0* | -6.2 | 0.9 | -13.3 | 1.8
CN(C(=O)CC1C(=O)NCCN1Cc1cccc(F)c1F)C1CC(C)(C)NC(C)(C)C1 (stereo not drawn) | 7.2 | -7.7 | 4.4 | 1.2 | 11.1 | 15.4
COc1ccc(C(=O)C2CCCN(C(=O)c3cccc(N(C)C)c3)C2)cc1OC (stereo not drawn) | -2.1 | -4.9 | -6.2 | 10.0 | -25.6 | 21.7
Nc1ccccc1S(=O)(=O)C(F)F | -0.8 | 8.0 | -4.5 | 3.7 | -5.9 | 4.7
N#Cc1c(NC(=S)NC(=O)c2ccccc2)sc2c1CCN(CCc1ccccc1)C2 | . | . | 36.5* | . | 35.8 | 25.6
CCOC(=O)N1CCC(NC(=O)C2CCCN(Cc3nc(-c4cccc(Cl)c4)oc3C)C2)CC1 (stereo not drawn) | -0.1 | 30.1* | 22.1 | 9.6 | -19.2 | 13.3
COc1ccc(C(=O)CSc2nnc(Cn3cnc4ccccc43)o2)cc1 | 9.4 | 4.2 | 38.2* | 8.3 | 35.5 | 30.1
CCOC(=O)C(Cc1ccccc1)NC(C)=O (stereo not drawn) | 18.5 | -19.9 | -1.8 | -0.2 | 1.9 | 13.7
Cn1ccc2c(-c3cccnc3)cc3c(c21)C1CCC3O1 (stereo not drawn) | 11.4 | 9.4 | . | -0.5 | . | .
CC1=[N+](C)N(c2ccccc2)C(=O)C1N=Cc1c(Cl)cccc1Cl (stereo not drawn) | 9.8 | 9.2 | -4.7 | 16.3* | -3.2 | 2.4
COc1ccc(C(=O)NC(=S)N2CC(C)OC(C)C2)cc1OC (stereo not drawn) | -0.4 | -7.6 | -8.9 | -0.2 | 0.5 | 5.2
CCn1c(Cn2nnc(-c3ccccc3)n2)nnc1SCC(=O)Nc1ccc(N(C)C)cc1 | -7.4 | -13.3 | -11.0 | 1.0 | -12.3 | 14.2
Cc1cc(NC(=O)c2ccc(Cl)c([N+](=O)[O-])c2)no1 | 13.7 | -3.2 | 43.3* | 0.5 | -1.3 | 31.6
CC(=O)Nc1ccc2c(c1)CN(c1cc(C)ccc1C)CO2 | -13.9 | 24.8* | -7.3 | 8.3 | -16.0 | 18.9
Cc1ccc(S(=O)(=O)N/N=C/c2ccc(OC3CSC3)cc2)cc1 | 11.2 | 17.1 | 56.0* | 16.6* | 84.5* | -5.1
CC(/C=N/NC(=O)c1ccc(Br)cc1)=C\c1ccccc1 | -5.1 | 9.0 | 65.9* | -0.5 | 0.8 | 9.1
CCOC(=O)c1ccc(NC(=O)CCc2nc(-c3ccc(Cl)cc3)no2)cc1 | 12.1 | -7.8 | 46.5* | 1.9 | 45.1* | 18.1
COCCNC(=O)C(c1ccc(F)cc1)N(Cc1ccccc1)C(=O)CCC(=O)Nc1ccccn1 (stereo not drawn) | 12.1 | -17.5 | -24.6 | 1.2 | 9.7 | 70.0*
C=CCn1c(O)c(N=NC(=O)CNC(=O)c2ccncc2)c2ccccc21 | 2.5 | -10.1 | -12.1 | 1.0 | -11.9 | 67.3*
CN(c1ccccc1)S(=O)(=O)c1cccc(NC(=O)c2ccc(Cl)c([N+](=O)[O-])c2)c1 | -14.7 | 3.1 | 64.3* | 7.6 | 62.0* | 43.6*

Screens as filed in PubChem.
